From ChEMBL document CHEMBL4368939, “4,6-Substituted-1H-Indazoles as potent IDO1/TDO dual inhibitors” (Bioorg Med Chem, 2019) come the findings set out here.

Active and inactive are the calls of the source. No cut-off for these calls is given here.

In data set [1] the target is T1, Tryptophan 2,3-dioxygenase (Homo sapiens, UniProt P48775). The data set can be described thus: Inhibition of TDO (unknown origin).
Target sequence in this assay (P48775 whole entry): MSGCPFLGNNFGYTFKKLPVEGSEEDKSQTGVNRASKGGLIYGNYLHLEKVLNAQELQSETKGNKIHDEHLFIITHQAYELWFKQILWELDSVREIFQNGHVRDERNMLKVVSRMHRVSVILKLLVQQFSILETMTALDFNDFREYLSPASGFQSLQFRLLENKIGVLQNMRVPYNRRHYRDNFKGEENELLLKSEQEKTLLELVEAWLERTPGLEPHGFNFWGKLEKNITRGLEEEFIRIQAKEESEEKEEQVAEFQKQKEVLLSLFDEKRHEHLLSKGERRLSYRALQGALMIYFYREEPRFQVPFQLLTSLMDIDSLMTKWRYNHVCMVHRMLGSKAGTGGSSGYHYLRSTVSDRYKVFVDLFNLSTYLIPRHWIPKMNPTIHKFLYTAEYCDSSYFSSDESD
Data set [2] has as its target T2, Indoleamine 2,3-dioxygenase 1 (Homo sapiens, UniProt P14902). Put plainly: Inhibition of human IDO1 expressed in Escherichia coli at 10 uM using L-tryptophan as substrate after 1 hr by UV absorption analysis. Put shortly:
(§1)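 N-terminal human IDO1 or TDO was expressed in E. coli and Ni affinity-purified. Enzyme (100 nM) was incubated with compounds for 1 h at room temperature in Ca/Mg-free potassium phosphate buffer with […], 40 mM ascorbate, 200 µg/ml catalase and 20 µM methylene blue. Stop: 30% TCA, 65°C 15 min. Kynurenine read with DMAB at 480 nm against a standard curve. Triplicate, mean ± SD.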
Target sequence in this assay (P14902 whole entry, looked up): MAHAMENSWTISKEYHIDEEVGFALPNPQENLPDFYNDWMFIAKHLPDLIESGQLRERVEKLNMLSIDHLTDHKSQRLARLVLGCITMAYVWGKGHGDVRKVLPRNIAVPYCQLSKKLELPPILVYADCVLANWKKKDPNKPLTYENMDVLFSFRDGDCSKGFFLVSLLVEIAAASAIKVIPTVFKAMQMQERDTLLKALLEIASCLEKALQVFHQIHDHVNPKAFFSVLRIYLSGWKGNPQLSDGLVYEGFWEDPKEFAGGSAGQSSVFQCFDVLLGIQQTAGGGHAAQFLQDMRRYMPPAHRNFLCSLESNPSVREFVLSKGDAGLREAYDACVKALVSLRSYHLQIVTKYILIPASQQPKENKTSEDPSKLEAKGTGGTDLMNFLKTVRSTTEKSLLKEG

In data set [3] the target is T1, Tryptophan 2,3-dioxygenase. Put plainly: Inhibition of human TDO expressed in Escherichia coli at 10 uM using L-tryptophan as substrate after 1 hr by UV absorption analysis. Put shortly: as §1
Target sequence in this assay (P48775 whole entry, looked up): as the sequence (P48775 whole entry) above
Data set [4] has as its target T2, Indoleamine 2,3-dioxygenase 1. The data set can be described thus: Inhibition of IDO1 in IFN-gamma-induced human HeLa cells assessed as reduction in L-kynurenine level after 24 hrs. It is filed as cell-based. Put shortly:
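HeLa cells were plated for 24 h, then given IFNγ (50 ng/mL) plus inhibitors for 24 h; vehicle was 0.5% DMSO. Medium was mixed with 30% TCA and centrifuged. Supernatant kynurenine was reacted with 2% p-DMAB in acetic acid, read at 480 nm and quantified against an L-kynurenine standard curve. Triplicate, mean ± SD.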

Data set [5] concerns HeLa. The data set can be described thus: Effect on IFN-gamma-induced IDO1 expression in human HeLa cells at 10 to 50 uM by Western blot analysis. It is filed as functional, cell-based. The method in brief: (§2)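 HeLa cells were pretreated for 2 h with inhibitors (10, 20, 50 µM) or a JAK inhibitor (1 µM), then given IFNγ 50 ng/mL for 24 h; 0.5% DMSO served as negative control. RIPA lysates with equal protein were run on 10% SDS-PAGE and blotted to nitrocellulose. Probes: rabbit anti-IDO1 (1:1000) and anti-GAPDH (1:4000) overnight at 4°C; HRP anti-rabbit 90 min.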

For data set [6], the system named is CT26. Put plainly: Antitumor activity against mouse CT26 cells transplanted in Balb/c mouse assessed as tumor growth inhibition at 20 mg/kg/day, po administered for 18 consecutive days relative to control. It is filed as functional. The conditions noted are these: read-out: TGI. Put shortly:
(§3)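 CT26 cells (100 µL of 1 × 10^7 cells/mL suspension) were injected s.c. into Balb/c mice. After 4 days, mice were randomized, 6 per group, and dosed orally once daily at 20, 40 or 80 mg/kg/day. Vehicle was 5% DMSO, 20% PEG400 and 75% deionized water. Tumors were measured by caliper every 3 days; volume = a × b²/2.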

Data set [7] has as its system HeLa. The data set can be described thus: Reduction in IFN-gamma-induced IDO1 expression in human HeLa cells by Western blot analysis. It is filed as functional, cell-based. The method in brief: as §2
Data set [8] deals with T1, Tryptophan 2,3-dioxygenase. The data set can be described thus: Inhibition of human TDO expressed in human A172 assessed as reduction in kynurenine formation using L-tryptophan as substrate after 24 hrs. Put shortly:
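A172 cells, which express TDO highly, were plated at 2 × 10^4 cells/well overnight. Cells were then exposed to compounds with L-Trp (20 µg/ml) for 24 h. Medium was treated with 30% TCA at 65°C for 30 min and centrifuged. Kynurenine was measured with 2% p-DMAB at 480 nm against an L-kynurenine standard curve.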

Data set [9] deals with CT26. The data set can be described thus: Antitumor activity against mouse CT26 cells transplanted in Balb/c mouse assessed as tumor growth inhibition at 80 mg/kg/day, po administered for 18 consecutive days relative to control. It is filed as functional. The conditions noted are these: read-out: TGI. Put shortly: as §3
The test system of data set [10] is CT26. Put plainly: Antitumor activity against mouse CT26 cells transplanted in Balb/c mouse assessed as tumor growth inhibition at 40 mg/kg/day, po administered for 18 consecutive days relative to control. The class given is functional. The conditions noted are these: read-out: TGI. Put shortly:
as §3

Data set [11] deals with T2, Indoleamine 2,3-dioxygenase 1. Put plainly: Inhibition of human IDO1 expressed in Escherichia coli using L-tryptophan as substrate after 1 hr by UV absorption analysis. Put shortly:
as §1
Target sequence in this assay (P14902 whole entry): as the sequence (P14902 whole entry, looked up) above

In data set [12] the target is T1, Tryptophan 2,3-dioxygenase. The data set can be described thus: Inhibition of human TDO expressed in Escherichia coli at using L-tryptophan as substrate after 1 hr by UV absorption analysis. The method in brief: as §1
Target sequence in this assay (P48775 whole entry): as the sequence (P48775 whole entry) above
Data set [13] relates to HeLa. The data set can be described thus: Reduction in IFN-gamma-induced GAPDH expression in human HeLa cells by Western blot analysis. The class given is ADME, cell-based. Put shortly: as §2

Usually IC50 stands for the concentration needed to halve the response being measured. As for `CN1CCN(C(=O)c2ccc(Cn3nnc4c3C(=O)c3ccccc3C4=O)cc2)CC1`, the IC50 in data set [1] stood at 30 nM.
In general, inhibition refers to the drop in the measured response relative to a control, in per cent. With `Brc1cc(NCc2cccc3sccc23)c2cn[nH]c2c1`, the inhibition is 3% in [2] and 56% in data set [3].
The matching figures for `Brc1cc(NCc2ccc3c(c2)OCO3)c2cn[nH]c2c1`: 68% and 62%.
For `O=C1CCCC(Nc2cccc(CNc3cc(Br)cc4[nH]ncc34)c2)C1` (stereo not drawn), the inhibition in data set [2] came out at 52%; in [3], 46%.
The matching figures for `Brc1cc(NCc2ccncc2)c2cn[nH]c2c1`: 54% and 55%.
In the same order, the values of `Oc1ccc(CNc2cc(Br)cc3[nH]ncc23)cc1O` are 50% and “inactive”.
`Cc1cc(O)ccc1CNc1cc(Br)cc2[nH]ncc12`: the inhibition in data set [2] is 60%; in [3], 19%.
In the same order, the values of `O=C(O)CNc1cccc(CNc2cc(Br)cc3[nH]ncc23)c1` are 57% and “inactive”.
In the same order, the values of `Cc1cc(CNc2cc(Br)cc3[nH]ncc23)ccc1O` are 28% and 30%.
The matching figures for `CCOC(=O)CNc1cccc(CNc2cc(Br)cc3[nH]ncc23)c1`: 29% and “inactive”.
`CC(=O)Nc1ccc(CNc2cc(Br)cc3[nH]ncc23)cc1` gave an inhibition in data set [2] of 48%. In addition, the inhibition result in data set [3] was “inactive”.
As to `ONc1ccc(CNc2cc(Br)cc3[nH]ncc23)cc1`, the inhibition result in data set [2] was “inactive”. The molecule further registered an inhibition in [3] of 6%.
In the same order, the values of `Brc1cc(NCc2cnc[nH]2)c2cn[nH]c2c1` are 16% and 54%.
As for `Oc1ccc(CNc2cc(Br)cc3[nH]ncc23)cc1F`, the inhibition in data set [2] stood at 52%; in data set [3] it was 26%.
The matching figures for `NS(=O)(=O)c1ccc(CNc2cc(Br)cc3[nH]ncc23)cc1`: 20% and 75%.
In the same order, the values of `ONc1cccc(CNc2cc(Br)cc3[nH]ncc23)c1` are 53% and “inactive”.
The matching figures for `Nc1ccc(CCNc2cc(Br)cc3[nH]ncc23)cc1`: 2% and “inactive”.
With `OC1CCCC(Nc2cccc(CNc3cc(Br)cc4[nH]ncc34)c2)C1` (stereo not drawn), the inhibition was found to be 52% in data set [2] and 50% in data set [3].
The matching figures for `Oc1ccc(CNc2cc(Br)cc3[nH]ncc23)cc1Cl`: 60% and 19%.
Turning to `Oc1ccc(CNc2cc(Br)cc3[nH]ncc23)cc1`, the inhibition entry in data set [3] and in [4] was “inactive” each time. In addition, the result in the data set with HeLa [5] was inactive.
For `CC(Nc1cc(Br)cc2[nH]ncc12)c1ccc([N+](=O)[O-])cc1` (stereo not drawn), the figures for the inhibition in data set [2] and in data set [3] were 17% and 56%, respectively.
Turning to `Nc1ccc(CNc2cc(Br)cc3[nH]ncc23)cc1`, the figures for the inhibition in data set [2] and in [3] were 3% and 24%, respectively.
The matching figures for `Brc1cc(NCc2ccco2)c2cn[nH]c2c1`: 29% and 64%.
In turn, `Nc1cccc(CNc2cc(Br)cc3[nH]ncc23)c1` registered an inhibition in data set [2] of 31%. Besides, the inhibition result in data set [3] was “inactive”.
The molecule `Oc1ccc(CNc2cc(Br)cc3[nH]ncc23)c(F)c1` had an inhibition in [2] of 69%. Also, in data set [3], the inhibition entry is “inactive”.
In the case of `O=C1c2ccccc2-n2c1nc1ccccc1c2=O` [TRYPTANTHRIN], the IC50 in [1] was 900 nM.
Turning to `Oc1cccc(CNc2cc(Br)cc3[nH]ncc23)c1`, the figures for the inhibition in [2] and in data set [3] were 45% and 55%, respectively.
In the same order, the values of `Oc1ccc(CNc2cc(Br)cc3[nH]ncc23)c(O)c1` are 40% and “inactive”.
The matching figures for `Nc1ccccc1CC(=O)Nc1ccc(CCNc2cc(Br)cc3[nH]ncc23)cc1`: 3% and 29%.
In the same order, the values of `N#Cc1ccc(CNc2cc(Br)cc3[nH]ncc23)cc1` are 70% and 73%.
With `FC(F)(F)c1cccc(CNc2cc(Br)cc3[nH]ncc23)c1`, the inhibition in [2] turned out to be 16%; in data set [3] it was 56%.
In the same order, the values of `OCc1ccc(CNc2cc(Br)cc3[nH]ncc23)cc1` are 45% and 56%.
In the same order, the values of `Nc1cc(CNc2cc(Br)cc3[nH]ncc23)ccc1O` are 32% and “inactive”.
The matching figures for `Nc1nc(CNc2cc(Br)cc3[nH]ncc23)cs1`: “inactive” and 73%.
Consider `CC(C)Nc1cc(Br)cc2[nH]ncc12`, for which the inhibition in data set [2] was 47%. For the same molecule, the inhibition result in data set [3] was “inactive”.
In the same order, the values of `Brc1cc(NCc2cccs2)c2cn[nH]c2c1` are 54% and 53%.
The matching figures for `O=C(Nc1ccc(CCNc2cc(Br)cc3[nH]ncc23)cc1)NC1CCOCC1`: “inactive” and 20%.
`CC(Nc1cc(Br)cc2[nH]ncc12)c1ccccc1` (stereo not drawn): the inhibition in data set [2] is 14%. Also, the inhibition result in [3] is “inactive”.
Take `NS(=O)(=O)NCCNc1nonc1/C(=N/O)Nc1ccc(F)c(Br)c1` [EPACADOSTAT]: the inhibition in vivo at 20 mg/kg/day with CT26 [6] was 39.2%.
As for `Nc1ccccc1CNc1cc(Br)cc2[nH]ncc12`, the inhibition in data set [2] was 36%. In addition, the inhibition entry in data set [3] is “inactive”.
On to `Brc1cc(NCc2cccc3nonc23)c2cn[nH]c2c1`, for which the inhibition in data set [2] is 91%; in data set [3], 85%; in [4], “Dose-dependent effect”; in [8], “Dose-dependent effect”. Besides, the IC50 in [4] came out at 1370 nM; in data set [8] it was 7540 nM; in data set [11], 740 nM; in data set [12], 2940 nM. Also, the Activity entry in the data set with HeLa [7] was “Dose-dependent effect”; with HeLa [13] it was “Toxic”. In the data set on CT26 [9], the inhibition in vivo at 80 mg/kg/day was 47.3%. Besides, the inhibition in vivo at 40 mg/kg/day with CT26 [10] was determined as 38.1%. Also, the inhibition in vivo at 20 mg/kg/day with CT26 [6] was 21.7%.
In [2], `Nc1ccc2ccccc2c1CNc1cc(Br)cc2[nH]ncc12` had an inhibition of 15%. For the same molecule, the inhibition entry in [3] is “inactive”.
